Assay results from ChEMBL document CHEMBL1135816, “6-Aryl-1,4-dihydro-benzo[d][1,3]oxazin- 2-ones: a novel class of potent, selective, and orally active nonsteroidal progesterone receptor antagonists” (J Med Chem, 2002).
pEC50, pIC50: −log10 of the molar value.

How the values were obtained:
Progesterone receptor [1] = target: T1, Progesterone receptor (Homo sapiens, UniProt P06401); test: Antagonist activity against progesterone receptor (PR) in an alkaline phosphatase assay in the T47D human breast carcinoma cell line; format: functional, cell-based
T1 sequence (P06401 whole entry): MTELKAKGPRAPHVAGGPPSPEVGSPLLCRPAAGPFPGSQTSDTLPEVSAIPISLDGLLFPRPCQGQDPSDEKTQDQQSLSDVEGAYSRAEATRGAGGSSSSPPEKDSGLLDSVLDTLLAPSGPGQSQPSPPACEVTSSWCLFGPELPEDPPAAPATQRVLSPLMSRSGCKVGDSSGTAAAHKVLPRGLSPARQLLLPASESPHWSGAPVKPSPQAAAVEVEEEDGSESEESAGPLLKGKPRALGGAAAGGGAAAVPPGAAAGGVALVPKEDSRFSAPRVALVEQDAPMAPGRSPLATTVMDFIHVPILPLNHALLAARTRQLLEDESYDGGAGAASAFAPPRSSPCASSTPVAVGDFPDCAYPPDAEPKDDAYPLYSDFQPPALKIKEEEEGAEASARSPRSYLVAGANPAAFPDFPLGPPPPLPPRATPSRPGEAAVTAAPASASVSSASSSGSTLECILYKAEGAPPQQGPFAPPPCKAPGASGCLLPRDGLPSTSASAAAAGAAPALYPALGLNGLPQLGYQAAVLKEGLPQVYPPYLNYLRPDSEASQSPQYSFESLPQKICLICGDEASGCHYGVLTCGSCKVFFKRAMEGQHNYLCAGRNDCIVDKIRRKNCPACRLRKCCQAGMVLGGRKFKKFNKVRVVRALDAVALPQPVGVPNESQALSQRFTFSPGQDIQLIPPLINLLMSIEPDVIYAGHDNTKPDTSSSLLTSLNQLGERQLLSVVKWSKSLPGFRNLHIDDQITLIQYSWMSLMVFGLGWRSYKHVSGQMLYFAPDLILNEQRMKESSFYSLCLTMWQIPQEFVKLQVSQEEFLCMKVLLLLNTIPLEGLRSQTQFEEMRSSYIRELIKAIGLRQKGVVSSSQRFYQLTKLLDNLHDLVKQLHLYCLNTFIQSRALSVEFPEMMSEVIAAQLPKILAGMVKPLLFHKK

Progesterone receptor [2] = target: T1, Progesterone receptor; test: Agonist activity against progesterone receptor (PR) in an alkaline phosphatase assay in the T47D human breast carcinoma cell line; format: functional, cell-based
In short: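 T47D human breast carcinoma cells scored for PR agonism via alkaline phosphatase read-out; EC50 taken as the mean of at least duplicate determinations.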

[3] = Half life in female rats for a dose of 1 mg/kg administered intravenously.; format: ADME, organism-based; set-up: dose 1 mg/kg, route intravenous; conditions: rat, in vivo, iv
[4] = Area under the curve (AUC) for the compound in female rats for a dose of 1 mg/kg administered intravenously.; format: ADME, organism-based; set-up: dose 1 mg/kg, route intravenous; conditions: rat, in vivo, iv
[5] = Plasma clearance (Cl) for the compound in female rats for a dose of 1 mg/kg administered intravenously; format: ADME, organism-based; set-up: dose 1 mg/kg, route intravenous; conditions: rat, iv, read-out: Clp (converted)

SMILES | pIC50 (Progesterone receptor [1]) | pEC50 (Progesterone receptor [2]) | half-life [3] | AUC [4] | clearance [5]
CC1(C)OC(=O)Nc2ccc(-c3coc(C#N)c3)cc21 | 8.10 | – | – | – | –
CC1(C)OC(=O)Nc2ccc(-c3csc(C#N)c3)cc21 | – | 7.21 | – | – | –
CC1(C)OC(=O)Nc2ccc(-c3ccc(F)c(Cl)c3)cc21 | 7.64 | – | – | – | –
CC1(C)OC(=O)Nc2ccc(-c3cc(F)cc(C#N)c3)cc21 | – | 7.05 | 7.7 h | 3690 ng·h/mL | 3.67 mL/min/kg
